Assay results taken from ChEMBL document CHEMBL3861979, “Polyprenylated Benzoylphloroglucinols with DNA Polymerase Inhibitory Activity from the Fruits of Garcinia schomburgkiana” (J Nat Prod, 2016).

Experiments:
DNA polymerase lambda = target: T1, DNA polymerase lambda (Homo sapiens, UniProt Q9UGP5); assay: Inhibition of recombinant human His-tagged DNA polymerase lambda assessed as reduction in [3H]dTTP incorporation using poly(dA)/oligo(dT)18 as template/primer preincubated for 10 mins followed by template/primer addition measured after 60 mins
T1 sequence (Q9UGP5 whole entry): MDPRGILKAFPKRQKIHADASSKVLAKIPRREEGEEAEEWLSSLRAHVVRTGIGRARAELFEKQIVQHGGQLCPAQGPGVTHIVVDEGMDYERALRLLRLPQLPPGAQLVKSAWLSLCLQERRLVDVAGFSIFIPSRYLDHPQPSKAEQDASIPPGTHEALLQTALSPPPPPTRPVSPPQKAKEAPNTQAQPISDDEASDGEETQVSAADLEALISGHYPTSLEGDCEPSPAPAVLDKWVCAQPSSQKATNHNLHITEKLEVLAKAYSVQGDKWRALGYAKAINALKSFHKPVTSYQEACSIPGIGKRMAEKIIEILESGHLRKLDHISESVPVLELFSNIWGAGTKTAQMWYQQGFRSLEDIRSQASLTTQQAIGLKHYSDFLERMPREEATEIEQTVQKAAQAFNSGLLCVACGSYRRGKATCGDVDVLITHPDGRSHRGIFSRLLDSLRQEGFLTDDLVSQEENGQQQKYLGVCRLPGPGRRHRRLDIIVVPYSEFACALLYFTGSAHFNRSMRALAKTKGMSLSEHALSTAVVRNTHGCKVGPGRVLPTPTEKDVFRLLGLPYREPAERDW
Method in brief: (§1)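 IC50 values are given as mean ± SD from three independent experiments.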

[1] = Cytotoxicity against human HeLa cells assessed as reduction in cell viability after 24 hrs by MTT assay; format: functional; conditions: read-out: LD50 (the source's name)
Method in brief: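 HeLa human cervical cancer cultured cells. Potency is expressed as median lethal dose (LD50). Values are mean ± SD of five independent experiments.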

[2] = Inhibition of calf thymus DNA polymerase alpha assessed as reduction in [3H]dTTP incorporation using poly(dA)/oligo(dT)18 as template/primer preincubated for 10 mins followed by template/primer addition measured after 60 mins; parameters: species or system Bos taurus; method in brief: as §1

SMILES | IC50 (DNA polymerase lambda) | CC50 [1] | IC50 [2]
Cc1cn([C@H]2CC[C@@H](COP(=O)(O)OP(=O)(O)OP(=O)(O)O)O2)c(=O)[nH]c1=O | 28.7 µM | > 200 µM | > 200 µM
C=C(C)C(O)C[C@@H]1C[C@]2(CC=C(C)C)C(=O)[C@@](CC=C(C)C)(C(=O)C(C(=O)c3ccc(O)c(O)c3)=C2O)[C@@]1(C)CCC=C(C)C (some centres undefined) | 8.8 µM | 66.5 µM | 8.6 µM
C[C@@]1(CO)[C@H](O)CC[C@@]2(C)[C@H]1CC[C@H]1C[C@@H]3C[C@@]12CC[C@]3(O)CO [APHIDICOLIN] | > 200 µM | 22 µM | 19.6 µM
CC(C)=CC[C@@H]1C[C@]2(CC=C(C)C)C(=O)[C@@]3(CC=C(C)C)C(O[C@@H](C(C)(C)O)CC[C@@]13C)C(C(=O)c1ccc(O)c(O)c1)=C2O (some centres undefined) | 7.4 µM | 6.5 µM | 5.6 µM
CC(C)=CCC[C@@]1(C)[C@H](CC=C(C)C)C[C@]2(CC=C(C)C)C(=O)[C@@]1(CC=C(C)C)C(=O)C(C(=O)c1ccc(O)c(O)c1)=C2O [GUTTIFERONE K] | 5.4 µM | – | –
CC(C)=CCC/C(C)=C/CC1(CC=C(C)C)C(O)=C(C(=O)c2ccc(O)c(O)c2)C(=O)C2=C1OC(C)(C)C=C2 (centres undefined) | 6.2 µM | 50.8 µM | 7.9 µM
CC(C)=CCC/C(C)=C/C[C@@H]1C[C@]2(CC=C(C)C)C(=O)[C@@]3(CC=C(C)C)C(O[C@@H](C(C)(C)O)CC[C@@]13C)C(C(=O)c1ccc(O)c(O)c1)=C2O (some centres undefined) | 6.9 µM | 5.9 µM | 5.4 µM
CC(C)=CCC[C@@]1(C)[C@H](C/C=C(\C)C/C=C/C(C)(C)O)C[C@]2(CC=C(C)C)C(=O)[C@@]1(CC=C(C)C)C(=O)C(C(=O)c1ccc(O)c(O)c1)=C2O | 5.6 µM | 73.4 µM | 8.8 µM
C=C(C)[C@@H](O)CC/C(C)=C/C[C@@H]1C[C@]2(CC=C(C)C)C(=O)[C@@](CC=C(C)C)(C(=O)C(C(=O)c3ccc(O)c(O)c3)=C2O)[C@@]1(C)CCC=C(C)C | 5.8 µM | 9.9 µM | 6.4 µM
CC(C)=CCC[C@@]1(C)[C@H](CC=C(C)C)C[C@]2(CC=C(C)C)C(=O)[C@@]1(CC=C(C)C)C(=O)C(C(=O)c1cccc(O)c1)=C2O | 5.7 µM | 10.2 µM | 6.5 µM
CC(C)=CCC/C(C)=C/C[C@@H]1C[C@]2(CC=C(C)C)C(=O)[C@@](CC=C(C)C)(C(=O)C(C(=O)c3ccc(O)c(O)c3)=C2O)[C@@]1(C)CCC=C(C)C [OBLONGIFOLIN C] | 5.2 µM | 7.3 µM | 5.7 µM
C=C(C)[C@H](O)CC/C(C)=C/C[C@@H]1C[C@]2(CC=C(C)C)C(=O)[C@@](CC=C(C)C)(C(=O)C(C(=O)c3ccc(O)c(O)c3)=C2O)[C@@]1(C)CCC=C(C)C | 5 µM | 9.8 µM | 6.3 µM
